A selection: hits, their analogues and other compounds. The true share with any hit is near 1.5%.
FLuc stim CS: affects firefly luciferase, flagging false hits in luciferase stimulation screens; P08659; ATPlite luciferase biochemical, luminescence, 10 min; 0 = ATP-free wells, 1 = DMSO control; activation factor at 10 µM; 200,000 tested, under 10 active; AID 1027;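 active = luciferase activation factor, scaled between plate controls, of at least 2 with compound at 10 µM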
Target sequence (P08659 whole entry, looked up): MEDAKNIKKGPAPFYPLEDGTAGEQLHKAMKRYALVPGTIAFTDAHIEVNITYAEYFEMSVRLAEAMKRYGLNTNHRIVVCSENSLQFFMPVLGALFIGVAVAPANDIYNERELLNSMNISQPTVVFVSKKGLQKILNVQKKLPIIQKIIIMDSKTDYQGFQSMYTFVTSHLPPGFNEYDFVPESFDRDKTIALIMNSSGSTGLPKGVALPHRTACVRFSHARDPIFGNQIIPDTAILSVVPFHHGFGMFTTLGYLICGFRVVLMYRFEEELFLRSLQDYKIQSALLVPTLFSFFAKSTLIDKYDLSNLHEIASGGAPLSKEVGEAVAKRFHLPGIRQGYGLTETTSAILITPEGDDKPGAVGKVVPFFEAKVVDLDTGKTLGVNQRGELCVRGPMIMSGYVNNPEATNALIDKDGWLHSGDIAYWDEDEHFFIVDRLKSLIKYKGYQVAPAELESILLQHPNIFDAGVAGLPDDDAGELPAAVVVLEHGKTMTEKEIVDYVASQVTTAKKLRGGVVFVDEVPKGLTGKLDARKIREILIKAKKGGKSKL
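System: luciferase plus luciferin reagent, cell-free; medium: PBS as buffer for the ATP substrate; dosing: test compounds dosed from 2 mM stocks in 100% DMSO; timing: 10 min post-reagent at room temperature; measured by: luminescence measurement of luciferase light output; evaluation: luciferase activation, seen as luminescence increase over controls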
TRAIL sens C8: sensitizes caspase-8 expressing cells to TRAIL; NB7+C8 cells + TRAIL, ATPlite viability luminescence; inhibition (viability loss, TRAIL sensitization), % at 10 µM; 1% of 360,000 active;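 active = compounds causing at least 50% loss of cell viability in the single-dose screen, relative to plate controls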
FLuc inhib CS: inhibits firefly luciferase, flagging false hits in luciferase inhibition screens | P08659 | ATPLite firefly luciferase biochemical luminescence, 10 min | inhibition, % at 10 µM | 1.5% of 200,000 active;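 active = inhibition above about 50% when tested at 10 µM, limit read from the data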
PPC-1+TRAIL kill: compounds killing PPC-1 cancer cells with TRAIL present (potentiator screen, no TRAIL-free arm); AID 1443; cell killing (% activity), % at 4 µM or 5 µM; PPC-1 cells + TRAIL, ATPLite viability luminescence; 0.41% of 220,000 active;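 active = cell killing above 50% in the first pass at 4 µM, then a duplicate retest at 5 µM averaging 50% or more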;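 also: plate controls were cells with TRAIL plus DMSO for no effect and medium-only wells lacking cells for full effect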
* = called active by the depositor; . = not tested or not shown.

SMILES	FLuc stim CS	TRAIL sens C8	FLuc inhib CS	PPC-1+TRAIL kill
CC(=O)c1cc(C)c(OC(=O)c2ccccc2)c(C)c1	.	6	.	.
COc1ccc(CCN(C)Cc2ccc(OCc3ccccc3)c(OC)c2)cc1OC	1	5	4	8
N/C(=N\OC(=O)CCC1CCCC1)c1ccccn1	0.2	-1	84*	8
COC(=O)c1c(NC(=O)C(=O)NCCCN2CCOCC2)sc2c1CCC2	.	9	.	.
COc1ccc2nc(N=Nc3ccc(O)c4ccccc34)sc2c1	0.8	55*	18	41
CCC(C)(O)C(=O)N[C@H]1CCCN1C(=O)/C=C/c1ccccc1 (some centres undefined)	.	-9	.	.
CCN=c1scc(-c2ccc(F)cc2)n1/N=C/c1ccccn1	0.8	16	17	28
COCCN(C(=S)Nc1cccc(OC)c1)C1CCN(C(C)=O)CC1	1.1	-3	-5	4
CC(C)c1ccc(-c2cc(C(=O)N3N=C(C(F)F)CC3(O)C(F)F)c3ccccc3n2)cc1 (centres undefined)	0.4	45	65*	46
CN(C)/C=C1\Oc2ccc3ccccc3c2C1=O	0.9	2	8	-2
O=C(N/N=C/C=C/c1ccccc1)c1cc2c(ccc3ccccc32)o1	0.6	57*	43	41
CN(C)S(=O)(=O)c1ccc(-c2csc(N/N=C/c3ccco3)n2)cc1	.	72*	.	12
CCc1ccc(/C(C)=N/NC(=O)CNC(=O)/C=C/c2ccccc2OC)cc1	.	1	.	.
CCC(=O)c1ccc(/C=C/c2nc3ccccc3n2C)o1	0.2	51*	79*	8
CCc1nnc(NC(=O)c2nc(S(=O)(=O)Cc3cccc(C)c3)ncc2Cl)s1	.	98*	.	.
CC(C)CC(/C(O)=C(\C#N)c1nc2ccccc2[nH]1)N1C(=O)c2ccccc2C1=O (centres undefined)	1	65*	-4	0
Cc1nn(-c2cccc(C(F)(F)F)c2)c(Cl)c1/C=N/Nc1cccc(C(=O)O)c1	0.9	-8	7	22
Cc1c(NC(=O)COC(=O)CSc2ccc([N+](=O)[O-])cc2)c(=O)n(-c2ccccc2)n1C	.	6	.	.
Cc1c(Cc2ccccc2)sc(NC(=O)/C=C/c2cccc3ccccc23)c1C(N)=O	1	-22	-4	15
O=C1c2ccccc2S(=O)(=O)N1CC1CC(c2ccc(Cl)cc2)=NO1 (centres undefined)	0.5	39	50*	12
Cc1ccc(-c2nc(N3CCN(C)CC3)c3ccccc3n2)cc1	.	16	.	.
CCC(C)Sc1ccc(-c2nc3ccc(C)cn3c2NCc2ccccc2)cc1OC (centres undefined)	.	22	.	.
O=C(N/N=C/c1ccc(Cl)cc1)c1n[nH]c2c1CCCC2	.	32	.	4
Fc1ccc(-c2csc(N3CCOCC3)n2)cc1	.	-6	.	-8
C=C1CC(COc2ccc3c(C)c(Cl)c(=O)oc3c2)(c2ccccc2)OC1=O (centres undefined)	.	90*	.	.
SMILES	FLuc stim CS	TRAIL sens C8	FLuc inhib CS	PPC-1+TRAIL kill
C[C@@H]1C[C@@H]2OC(=O)[C@]3(C)[C@H]2[C@@H](OC3(C)O)[C@]2(C)C(=O)CC[C@H]12 (some centres undefined)	.	.	.	8
Cc1ccccc1/C=N/n1c(-c2ccccn2)n[nH]c1=S	.	-8	.	0
COc1cccc(C(=O)Nc2ccc(C3CC3(Cl)Cl)cc2)c1 (centres undefined)	0.4	49*	58*	21
Cc1cc(Cl)c2oc(C(=O)N3CCN(c4cnccn4)CC3)c(C)c2c1	.	-8	.	.
COc1ccc(C(=O)Nc2ccc3[nH]ccc3c2)cc1	.	93*	.	.
COc1ccc(-c2cc(C#N)nc(Oc3ccc(Cl)cc3)n2)cc1	1.1	16	-7	18
O=C(Nc1cccc(Oc2ccc(C(=O)O)c(C(=O)O)c2)c1)c1ccc(-c2ccccc2)cc1	.	54*	.	25
COc1cc(S(=O)(=O)N2CCN(c3ccccc3F)CC2)ccc1Cl	0.3	-9	74*	28
Cc1cccc2cc(C(c3nnnn3Cc3ccccc3)N3CCN(C)CC3)c(=O)[nH]c12 (centres undefined)	1	-7	-4	9
O=C(c1cc(-c2ccc(Cl)cc2Cl)on1)N1CCOCC1	0.3	57*	73*	14
Cc1cc(C)nc(N(C#N)Cc2cccc([N+](=O)[O-])c2)n1	1	-9	-4	1
COc1ccc(/C=N/N=C/c2ccc(OC)c(OC)c2)cc1OC	1.1	14	-6	16
C#Cc1ccc(NC(=O)C2(C)CCN2C(=O)Cc2ccc(C(C)C)cc2)cc1 (centres undefined)	.	52*	.	.
Clc1ccc(N=NN2CCOCC2)cc1	.	-12	.	19
O=C(O)COc1ccccc1/C=N/NC(=O)c1ccc(F)cc1	0.5	9	53*	15
COc1c(Cl)cnn(-c2ccc(C)cc2)c1=O	1	8	1	19
c1ccc(-c2noc(CC3CCCCC3)n2)nc1	0.5	21	52*	0
Cc1cccc(Nc2nc(N)nc(CCl)n2)c1C	.	94*	.	39
Cc1ccc(NC(=O)CSc2nnc(CN3CCOCC3)n2-c2ccccc2)cc1	1	13	-1	11
COc1cc(N(C)C)ccc1C=c1c2ccccc2n2c1cc(-c1ccccc1)[n+]2C	.	54*	.	.
O=C(COc1ccc(Cl)cc1)c1ccc(O)cc1O	.	7	.	18
CNc1nc(-c2ccccc2)[n+](-c2ccc(C)cc2)s1	0.1	-7	89*	15
Cc1cc(C(=O)COC(=O)C(C)NC(N)=O)c(C)n1Cc1ccco1 (centres undefined)	0.3	-2	67*	5
CCOc1ncccc1C(=O)OCC(=O)Nc1c(C)cc(C)cc1C	1.1	4	-9	-10
O=c1[nH]c(/C=C/c2ccccc2F)nc2ccccc12	.	79*	.	.
SMILES	FLuc stim CS	TRAIL sens C8	FLuc inhib CS	PPC-1+TRAIL kill
Cc1oc(-c2ccc3c(c2)OCCO3)cc1C(=O)O	0.4	6	62*	6
COc1ccccc1CNC(=O)C[C@H]1CC[C@@H]2[C@H](COC[C@H](O)CN2Cc2ccc3c(c2)OCO3)O1	.	-10	.	.
Cc1ccc2cc(NC(=O)c3cccc(F)c3)ccc2n1	.	46*	.	5
CC(C)[C@H](NC(=O)[C@@H]1CSC2c3ccccc3C(=O)N21)C(=O)NCc1ccncc1 (some centres undefined)	.	-3	.	.
Cc1ccc(/C=C(\C#N)C(=O)Nc2ccccn2)o1	0.3	30	68*	5
O=C(Nc1nc(-c2nc3ccccc3s2)cs1)C1CC1	0.5	52*	54*	28
COc1cccc(N=Nc2ccc3ccccc3c2O)c1	.	57*	.	.
COc1cccc(NC(=O)n2ncc3c(C)cccc32)c1	.	53*	.	.
Cc1ccc(S(=O)(=O)OCC(=O)Nc2ccc(C(=O)O)c(O)c2)cc1	.	-2	.	.
O=Nc1ccc(NOC(=O)c2ccccc2Br)cc1	0.2	-3	77*	24
O=C(COC(=O)c1cccc(NC(=O)c2ccco2)c1)c1ccc(Br)cc1	0.4	-15	60*	-11
